Results reported in ChEMBL document CHEMBL1177799 (Bioorg Med Chem Lett, 2010).

Tests used:
Adenosine receptor A2b [1] = biological target: T1, Adenosine receptor A2b (Homo sapiens, UniProt P29275); experiment: Antagonist activity at human adenosine A2B receptor expressed in CHO cells assessed as inhibition of adenosine-induced cAMP production; type: functional, cell-based
T1 sequence (P29275 whole entry): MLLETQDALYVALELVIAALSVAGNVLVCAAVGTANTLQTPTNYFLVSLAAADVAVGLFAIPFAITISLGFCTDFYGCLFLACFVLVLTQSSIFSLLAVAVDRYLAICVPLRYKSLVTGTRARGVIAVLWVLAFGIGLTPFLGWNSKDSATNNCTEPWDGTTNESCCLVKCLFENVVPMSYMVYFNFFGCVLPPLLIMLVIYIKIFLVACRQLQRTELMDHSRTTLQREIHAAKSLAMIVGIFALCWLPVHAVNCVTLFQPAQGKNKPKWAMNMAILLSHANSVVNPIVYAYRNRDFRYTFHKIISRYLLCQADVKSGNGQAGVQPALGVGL
Procedure, shortened: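 CHO cells stably transfected with human A2B receptor, grown overnight as monolayer (7500 cells/well), washed with Krebs buffer, then exposed to compounds in Krebs buffer (final DMSO 1.1%) for 20–25 min. Wells emptied, cells lysed and cAMP measured with an enzyme-fragment complementation cAMP kit for adherent cells.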

Adenosine receptor A1 = biological target: T2, Adenosine receptor A1 (Homo sapiens, UniProt P30542); experiment: Displacement of [3H]-DPCPX from human adenosine A1 receptor expressed in CHO-K1 cells after 1 hr by scintillation counting; type: cell-based
T2 sequence (P30542 whole entry): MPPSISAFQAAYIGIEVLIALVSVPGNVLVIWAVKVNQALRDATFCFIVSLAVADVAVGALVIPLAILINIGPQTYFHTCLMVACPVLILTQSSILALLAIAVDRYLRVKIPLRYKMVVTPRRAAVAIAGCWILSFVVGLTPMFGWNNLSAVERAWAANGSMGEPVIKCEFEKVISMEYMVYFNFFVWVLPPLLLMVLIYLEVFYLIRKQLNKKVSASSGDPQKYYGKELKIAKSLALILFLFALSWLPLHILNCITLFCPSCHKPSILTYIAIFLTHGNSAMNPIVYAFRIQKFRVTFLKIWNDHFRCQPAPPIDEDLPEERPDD
Procedure, shortened: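 Commercial human A1 membranes (10 µg/well) in HEPES 50 mM, NaCl 100 mM, MgCl2 1 mM buffer; competition against [3H]-DPCPX (4.8 nM final), 1 h at room temperature with orbital shaking. Filtration harvest on polyethyleneimine-treated (0.5%) glass-fibre plates, air-dried, scintillation counting.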

Adenosine receptor A2a = Adenosine receptor A2a (Homo sapiens, UniProt P29274); experiment: Displacement of [3H]-ZM241385 from human adenosine A2A receptor expressed in CHO-K1 cells after 1 hr by scintillation counting; type: cell-based
Sequence of Adenosine receptor A2a (P29274 whole entry): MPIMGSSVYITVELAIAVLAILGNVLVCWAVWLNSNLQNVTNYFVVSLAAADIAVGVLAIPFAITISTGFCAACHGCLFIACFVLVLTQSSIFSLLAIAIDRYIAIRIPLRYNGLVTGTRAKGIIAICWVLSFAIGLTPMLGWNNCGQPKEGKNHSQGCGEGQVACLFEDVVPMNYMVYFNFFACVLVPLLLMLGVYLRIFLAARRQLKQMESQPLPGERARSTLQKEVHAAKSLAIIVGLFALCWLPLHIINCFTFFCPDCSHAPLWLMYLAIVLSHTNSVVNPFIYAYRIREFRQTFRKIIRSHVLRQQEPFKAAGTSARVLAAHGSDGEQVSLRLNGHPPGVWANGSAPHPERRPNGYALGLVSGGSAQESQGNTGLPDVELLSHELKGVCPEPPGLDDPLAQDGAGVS

Adenosine receptor A2b [2] = biological target: T1, Adenosine receptor A2b; experiment: Displacement of [3H]ZM241385 from human adenosine A2B receptor expressed in CHO cells after 1 hr by scintillation counting; type: cell-based
Procedure, shortened: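 Whole CHO cells expressing human A2B receptor, harvested mechanically from 80% confluent flasks, frozen, then resuspended in assay buffer on assay day. Competition against [3H]ZM241385 (30 nM final), 1 h at room temperature with shaking. Harvest on 0.5% polyethyleneimine-treated filter plates, air-dried, scintillation counting.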

[3] = Clearance in Han Wistar rat at 2.5 mg/kg, iv up to 24 hrs by LC-MS analysis; type: ADME, organism-based; parameters: dose 2.5 mg/kg, route intravenous; conditions: in vivo
Procedure, shortened: (§1)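 Male Han Wistar rats (n = 4) received a single 2.5 mg/kg intravenous tail-vein injection in DMA/PEG 400/40% HPBCD/H₂O. Plasma was sampled up to 24 h after dosing, and plasma drug levels were measured by LC–MS to derive the PK parameters.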

[4] = Volume of distribution in Han Wistar rat at 2.5 mg/kg, iv up to 24 hrs by LC-MS analysis; type: ADME, organism-based; parameters: dose 2.5 mg/kg, route intravenous; conditions: in vivo; procedure, shortened: as §1
[5] = Extrapolated AUC in Han Wistar rat at 2.5 mg/kg, iv up to 24 hrs by LC-MS analysis; type: ADME, organism-based; parameters: time < 24 hr, dose 2.5 mg/kg, route intravenous; conditions: in vivo
[6] = Cmax in Han Wistar rat at 50 mg/kg, po up to 24 hrs by LC-MS analysis; type: ADME, organism-based; parameters: dose 50 mg/kg, route oral; conditions: in vivo
[7] = Extrapolated AUC in Han Wistar rat at 50 mg/kg, po up to 24 hrs by LC-MS analysis; type: ADME, organism-based; parameters: time < 24 hr, dose 50 mg/kg, route oral; conditions: in vivo
[8] = Half life in Han Wistar rat at 50 mg/kg, po up to 24 hrs by LC-MS analysis; type: ADME, organism-based; parameters: dose 50 mg/kg, route oral; conditions: in vivo
Procedure, shortened: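 Male Han Wistar rats (n = 4 per route): iv 2.5 mg/kg via tail vein in DMA/PEG 400/40% HPBCD/H2O, or po 50 mg/kg in Capmul PG8 by intubation tube. Plasma sampled up to 24 h after dosing, drug levels measured by LC–MS.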

Adenosine receptor A3 = biological target: T3, Adenosine receptor A3 (Homo sapiens, UniProt P0DMS8); experiment: Binding affinity to adenosine A3 receptor
T3 sequence (P0DMS8 whole entry): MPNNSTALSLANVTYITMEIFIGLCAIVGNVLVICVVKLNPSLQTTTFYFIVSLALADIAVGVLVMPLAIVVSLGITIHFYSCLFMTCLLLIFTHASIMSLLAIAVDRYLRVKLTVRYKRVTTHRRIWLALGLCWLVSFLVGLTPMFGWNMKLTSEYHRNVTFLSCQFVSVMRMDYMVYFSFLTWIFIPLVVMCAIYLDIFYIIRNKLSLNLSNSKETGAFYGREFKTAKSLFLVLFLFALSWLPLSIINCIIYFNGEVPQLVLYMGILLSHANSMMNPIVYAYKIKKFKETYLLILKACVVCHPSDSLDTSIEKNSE

| Compound | IC50 (Adenosine receptor A2b [1]) [µM] | Ki (Adenosine receptor A1) [µM] | Ki (Adenosine receptor A2a) [µM] | Ki (Adenosine receptor A2b [2]) [µM] | further results |
| --- | --- | --- | --- | --- | --- |
| CCN(C(C)=O)c1ccc(OC)c2nc(NC(=O)c3ccc(C#N)cc3)sc12 | 0.028 | 0.071 | 0.05 | 0.01 | – |
| CCN(C(C)=O)c1ccc(OC)c2nc(NC(=O)c3ccc(S(C)(=O)=O)cc3)sc12 | 0.036 | 0.39 | 0.092 | 0.019 | – |
| CCN(C(C)=O)c1ccc(Cl)c2nc(NC(=O)c3ccc(F)cc3)sc12 | 0.023 | 0.03 | 0.015 | – | – |
| COc1ccc(N(CC(=O)N(C)C)C(C)=O)c2sc(NC(=O)c3ccc(F)cc3)nc12 | 0.6 | 1.6 | 0.48 | – | – |
| CCN(C(C)=O)c1ccc(OC)c2nc(NC(=O)c3ccc(C(=O)N4CCOCC4)cc3)sc12 | 0.021 | 0.16 | 0.076 | 0.007 | – |
| CCN(C(C)=O)c1ccc(OC)c2nc(NC(=O)c3ccc(C(=O)N4CCCCC4)cc3)sc12 | 0.016 | 0.3 | 0.1 | 0.004 | – |
| CCN(C(C)=O)c1ccc(OC)c2nc(NC(=O)c3ccc(-n4cccn4)cc3)sc12 | 0.021 | 0.078 | 0.066 | 0.018 | – |
| CCN(C(C)=O)c1ccc(OC)c2nc(NC(=O)c3ccc(NS(C)(=O)=O)cc3)sc12 | 0.037 | 0.11 | 0.046 | 0.022 | – |
| COc1ccc(N(CC(=O)O)C(C)=O)c2sc(NC(=O)c3ccc(F)cc3)nc12 | 6 | 2.6 | 2.2 | – | – |
| CCN(C(C)=O)c1ccc(OC)c2nc(NC(=O)c3ccnn3C)sc12 | 0.021 | 0.1 | 0.051 | 0.008 | clearance [3]: 46 mL/min/kg; Vd [4]: 3 L/kg; AUC at 24 h [5]: 929 ng·h/mL; Cmax [6]: 7420 ng/mL; AUC at 24 h [7]: 74400 ng·h/mL; half-life [8]: 2.1 h; Ki (Adenosine receptor A3): 0.08 µM |
| COc1ccc(NC(C)=O)c2sc(NC(=O)c3ccc(F)cc3)nc12 | 0.35 | 1.6 | 0.25 | 0.13 | – |
| CCN(C(C)=O)c1ccc(OC)c2nc(NC(=O)c3cc[nH]c3)sc12 | 0.007 | 0.035 | 0.018 | – | – |
| CNC(=O)CN(C(C)=O)c1ccc(OC)c2nc(NC(=O)c3ccc(F)cc3)sc12 | 0.35 | 0.79 | 0.33 | – | – |
| COc1ccc(N(CC(N)=O)C(C)=O)c2sc(NC(=O)c3ccc(F)cc3)nc12 | 0.06 | 0.56 | 0.16 | – | – |
| CCN(C(C)=O)c1ccc(OC)c2nc(NC(=O)c3ccc(C(=O)NC)cc3)sc12 | 0.021 | 0.185 | 0.084 | – | – |
| CCN(C(C)=O)c1ccc(OC)c2nc(NC(=O)c3ccc(C(=O)N4CCN(C)CC4)cc3)sc12 | 0.038 | 0.12 | 0.089 | 0.018 | – |
| CCN(C(C)=O)c1ccc(OC)c2nc(NC(=O)c3cn[nH]c3)sc12 | 0.021 | – | – | – | – |
| CCN(C(C)=O)c1ccc(OC)c2nc(NC(=O)c3cnn(C)c3)sc12 | 0.029 | – | 0.041 | 0.019 | – |
| CCN(C(C)=O)c1ccc(OC)c2nc(NC(=O)c3cnn(Cc4cccc(C(F)(F)F)c4)c3)sc12 | 0.006 | 0.006 | 0.003 | 0.004 | – |

| Compound | IC50 (Adenosine receptor A2b [1]) [µM] | Ki (Adenosine receptor A1) [µM] | Ki (Adenosine receptor A2a) [µM] | Ki (Adenosine receptor A2b [2]) [µM] | further results |
| --- | --- | --- | --- | --- | --- |
| CCN(C(C)=O)c1ccc(OC)c2nc(NC(=O)c3cnn(Cc4cccc(F)c4)c3)sc12 | 0.012 | 0.009 | 0.003 | 0.006 | – |
| CCN(C(C)=O)c1ccc(OC)c2nc(NC(=O)c3ccc(C(=O)N4CCCC4)cc3)sc12 | 0.016 | 0.05 | 0.068 | – | – |
| CCN(C(C)=O)c1ccc(OC)c2nc(NC(=O)c3ccc(-n4cnnn4)cc3)sc12 | 0.028 | 0.13 | 0.08 | 0.023 | – |
| COc1ccc(N(CCCO)C(C)=O)c2sc(NC(=O)c3ccc(F)cc3)nc12 | 0.042 | 0.1 | 0.029 | – | – |
| COC(=O)CN(C(C)=O)c1ccc(OC)c2nc(NC(=O)c3ccc(F)cc3)sc12 | 0.008 | 0.023 | 0.005 | – | – |
| COCCN(C(C)=O)c1ccc(OC)c2nc(NC(=O)c3ccc(F)cc3)sc12 | 0.033 | 0.11 | 0.038 | – | – |
| COc1ccc(N(CC(C)C)C(C)=O)c2sc(NC(=O)c3ccc(F)cc3)nc12 | 0.023 | 0.037 | 0.003 | – | – |
| CCN(C(C)=O)c1ccc(OC)c2nc(NC(=O)c3ccc(F)cc3)sc12 | 0.012 | 0.066 | 0.022 | 0.013 | – |
| COc1ccc(N(C)C(C)=O)c2sc(NC(=O)c3ccc(F)cc3)nc12 | 0.015 | 0.066 | 0.039 | 0.022 | – |
| COc1ccc(N(CCO)C(C)=O)c2sc(NC(=O)c3ccc(F)cc3)nc12 | 0.077 | 0.45 | 0.098 | – | – |
| COc1ccc(N(C(C)=O)C(F)F)c2sc(NC(=O)c3ccc(F)cc3)nc12 | 0.23 | 0.03 | 0.061 | – | – |
| COc1ccc(N(CC(F)(F)F)C(C)=O)c2sc(NC(=O)c3ccc(F)cc3)nc12 | 0.04 | 0.042 | 0.035 | – | – |
| COc1ccc(N(C(C)=O)C(C)C)c2sc(NC(=O)c3ccc(F)cc3)nc12 | 0.019 | – | – | – | – |
| CCN(C(C)=O)c1ccc(OC)c2nc(NC(=O)c3ccc(C(=O)OC)cc3)sc12 | 0.035 | 0.185 | 0.17 | 0.015 | – |
| CCN(C(C)=O)c1ccc(OC)c2nc(NC(=O)c3ccc(-n4ccnc4)cc3)sc12 | 0.019 | 0.15 | 0.077 | 0.008 | – |
| CCN(C(C)=O)c1ccc(OC)c2nc(NC(=O)c3ccc(CN4CCCC4=O)cc3)sc12 | 0.028 | 0.4 | 0.027 | 0.014 | – |
| CCN(C(C)=O)c1ccc(OC)c2nc(NC(=O)c3ccc(CN(C)S(C)(=O)=O)cc3)sc12 | 0.019 | 0.41 | 0.071 | 0.004 | – |
| CCN(C(C)=O)c1ccc(OC)c2nc(NC(=O)c3ccc(C(=O)N(C)CCOC)cc3)sc12 | 0.013 | 0.18 | 0.026 | 0.013 | – |
